Experimental data from ChEMBL document CHEMBL1152452, “Modifications incorporated in CpG motifs of oligodeoxynucleotides lead to antagonist activity of toll-like receptors 7 and 9” (2009).
Active and inactive are the calls of the source. The rule behind the calls is not given here.

Tests used:
[1] = molecular target: T1, Toll-like receptor 9 (Mus musculus) (UniProt Q9EQU3); experiment: Activation of mouse TLR9 expressed in HEK293 cells assessed as NF-kappaB level at 0.1 ug/mL after 18 hrs by reporter gene assay; type: cell-based
T1 sequence (whole entry): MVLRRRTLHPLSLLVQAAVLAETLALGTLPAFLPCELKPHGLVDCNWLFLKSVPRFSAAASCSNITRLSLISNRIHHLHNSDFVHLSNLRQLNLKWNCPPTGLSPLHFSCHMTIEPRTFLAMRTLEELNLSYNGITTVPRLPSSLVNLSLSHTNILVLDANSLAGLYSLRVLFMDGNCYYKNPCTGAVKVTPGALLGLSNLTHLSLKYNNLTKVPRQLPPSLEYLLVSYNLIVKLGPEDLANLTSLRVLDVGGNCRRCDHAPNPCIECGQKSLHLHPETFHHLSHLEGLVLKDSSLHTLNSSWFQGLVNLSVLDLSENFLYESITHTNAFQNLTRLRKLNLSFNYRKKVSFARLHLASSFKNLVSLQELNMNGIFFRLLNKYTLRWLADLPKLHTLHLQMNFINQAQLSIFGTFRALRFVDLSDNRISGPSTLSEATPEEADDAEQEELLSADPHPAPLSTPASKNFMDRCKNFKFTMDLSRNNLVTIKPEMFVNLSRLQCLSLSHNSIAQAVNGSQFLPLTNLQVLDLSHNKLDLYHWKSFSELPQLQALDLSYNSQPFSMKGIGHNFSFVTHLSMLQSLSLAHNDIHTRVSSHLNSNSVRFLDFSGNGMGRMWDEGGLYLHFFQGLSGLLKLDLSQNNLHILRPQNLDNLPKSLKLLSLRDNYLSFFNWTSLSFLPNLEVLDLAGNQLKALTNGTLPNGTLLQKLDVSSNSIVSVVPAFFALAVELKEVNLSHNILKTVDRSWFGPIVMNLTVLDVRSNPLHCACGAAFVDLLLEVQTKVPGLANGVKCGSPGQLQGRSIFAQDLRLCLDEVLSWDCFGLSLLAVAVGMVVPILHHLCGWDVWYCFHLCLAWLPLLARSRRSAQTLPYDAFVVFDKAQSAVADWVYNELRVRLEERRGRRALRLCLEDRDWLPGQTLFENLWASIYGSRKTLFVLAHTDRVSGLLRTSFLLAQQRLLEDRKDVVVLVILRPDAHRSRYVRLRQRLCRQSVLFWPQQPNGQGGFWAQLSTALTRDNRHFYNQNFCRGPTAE
Summary of the method: (§1)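 HEK293 cells stably expressing mouse TLR9 were transiently transfected with a SEAP reporter for 6 h, then stimulated with ODN at 0.1, 0.3 or 1 μg/mL for 18 h. Reporter expression is given as fold change in NF-κB activity over medium. Representative of two independent experiments.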

[2] = tested on: Mus musculus; experiment: Immunostimulatory activity in C57BL/6 mouse assessed as inhibition of 5'-CTATCTGACGTTCTCTGT-3'-induced KC production in serum at 2 mg/kg, sc administered 24 hrs prior to 5'-CTATCTGACGTTCTCTGT-3' challenge measured after 2 hrs by Luminex multiplex assay; type: functional, organism-based; design: dose 2 mg/kg
Summary of the method: (§2)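 C57BL/6 mice received 2 mg/kg ODN sc in one flank. After 24 h, the TLR9 agonist ODN was given at 0.5 mg/kg sc in the opposite flank. Blood was drawn 2 h later and serum cytokines/chemokines were quantified by Luminex multiplex assay. Percent inhibition was taken against the agonist alone. Representative of three experiments.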

[3] = tested on: Mus musculus; experiment: Immunostimulatory activity in C57BL/6 mouse assessed as inhibition of 5'-CTATCTGACGTTCTCTGT-3'-induced MCP1 production in serum at 2 mg/kg, sc administered 24 hrs prior to 5'-CTATCTGACGTTCTCTGT-3' challenge measured after 2 hrs by Luminex multiplex assay; type: functional, organism-based; design: dose 2 mg/kg; summary of the method: as §2
[4] = molecular target: T1, Toll-like receptor 9 (Mus musculus); experiment: Activation of mouse TLR9 expressed in HEK293 cells assessed as NF-kappaB level at 1 ug/mL after 18 hrs by reporter gene assay; type: cell-based; summary of the method: as §1
[5] = tested on: Mus musculus; experiment: Immunostimulatory activity in C57BL/6 mouse assessed as inhibition of 5'-CTATCTGACGTTCTCTGT-3'-induced IL10 production in serum at 2 mg/kg, sc administered 24 hrs prior to 5'-CTATCTGACGTTCTCTGT-3' challenge measured after 2 hrs by Luminex multiplex assay; type: functional, organism-based; design: dose 2 mg/kg; summary of the method: as §2
[6] = tested on: Mus musculus; experiment: Immunostimulatory activity in C57BL/6 mouse assessed as inhibition of 5'-CTATCTGACGTTCTCTGT-3'-induced TNFalpha production in serum at 2 mg/kg, sc administered 24 hrs prior to 5'-CTATCTGACGTTCTCTGT-3' challenge measured after 2 hrs by Luminex multiplex assay; type: functional, organism-based; design: dose 2 mg/kg; summary of the method: as §2
[7] = tested on: Splenocyte; experiment: Immunostimulatory activity in C57BL/6 mouse splenocytes assessed as induction of IL6 secretion at 2 to 10 ug/ml after 24 hrs by sandwich ELISA; type: functional, cell-based
Summary of the method: (§3)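 C57BL/6 splenocytes (mice 5–8 weeks) at 5 × 10^6 cells/mL in RPMI complete medium. ODNs dissolved in PBS were added and the cells incubated at 37 °C for 24 h. Supernatant IL-12 or IL-6 was measured by sandwich ELISA. Runs were done two or three times, in duplicate per concentration.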

[8] = tested on: Splenocyte; experiment: Immunostimulatory activity in C57BL/6 mouse splenocytes assessed as induction of IL12 secretion at 2 to 10 ug/ml after 24 hrs by sandwich ELISA; type: functional, cell-based; summary of the method: as §3
[9] = tested on: Mus musculus; experiment: Immunostimulatory activity in C57BL/6 mouse assessed as inhibition of 5'-CTATCTGACGTTCTCTGT-3'-induced MIP-1alpha production in serum at 2 mg/kg, sc administered 24 hrs prior to 5'-CTATCTGACGTTCTCTGT-3' challenge measured after 2 hrs by Luminex multiplex assay; type: functional, organism-based; design: dose 2 mg/kg; summary of the method: as §2
[10] = molecular target: T1, Toll-like receptor 9 (Mus musculus); experiment: Activation of mouse TLR9 expressed in HEK293 cells assessed as NF-kappaB level at 0.3 ug/mL after 18 hrs by reporter gene assay; type: cell-based; summary of the method: as §1

- Activity [1]: inactive
- Activity [4]: inactive
- Activity [10]: inactive
SMILES: Cc1cn([C@H]2C[C@H](OP(=O)(S)OC[C@H]3O[C@@H](n4ccc(N)nc4=O)C[C@@H]3OP(=O)(S)OC[C@H]3O[C@@H](n4cc(C)c(=O)[nH]c4=O)C[C@@H]3OP(=O)(S)OC[C@H]3O[C@@H](n4cc(C)c(=O)[nH]c4=O)C[C@@H]3OP(=O)(S)OC[C@H]3O[C@@H](n4ccc(N)nc4=O)C[C@@H]3OP(=O)(S)OC[C@H]3O[C@@H](n4cc(C)c(=O)[nH]c4=O)C[C@@H]3OP(=O)(S)OC[C@H]3O[C@@H](n4ccc(N)nc4=O)C[C@@H]3OP(=O)(S)OC[C@H]3O[C@@H](n4cc(C)c(=O)[nH]c4=O)C[C@@H]3OP(=O)(S)OC[C@H]3O[C@@H](n4cnc5c(=O)[nH]c(N)nc54)C[C@@H]3OP(=O)(S)OC[C@H]3O[C@@H](n4cc(C)c(=O)[nH]c4=O)C[C@@H]3O)[C@@H](COP(=O)(S)O[C@H]3C[C@H](n4cnc5c(N)ncnc54)O[C@@H]3COP(=O)(S)O[C@H]3C[C@H](n4cnc5c(=O)[nH]c(N)nc54)O[C@@H]3COP(=O)(S)O[C@H]3C[C@H](n4cc(C)c(=O)[nH]c4=O)O[C@@H]3COP(=O)(S)O[C@H]3C[C@H](n4ccc(N)nc4=O)O[C@@H]3COP(=O)(S)O[C@H]3C[C@H](n4cc(C)c(=O)[nH]c4=O)O[C@@H]3COP(=O)(S)O[C@H]3C[C@H](n4cnc5c(N)ncnc54)O[C@@H]3COP(=O)(S)O[C@H]3C[C@H](n4cc(C)c(=O)[nH]c4=O)O[C@@H]3COP(=O)(S)O[C@H]3C[C@H](n4ccc(N)nc4=O)O[C@@H]3CO)O2)c(=O)nc1N (stereo not given in full)
- Activity [2]: Active
- Activity [3]: Active
- Activity [5]: Active
- Activity [6]: Active
- Activity [7]: inactive
- Activity [8]: inactive
- Activity [9]: Active
